ChEMBL document CHEMBL1154842, “Synthesis, radiolabeling, and biological evaluation of (R)- and (S)-2-amino-3-[(18)F]fluoro-2-methylpropanoic acid (FAMP) and (R)- and (S)-3-[(18)F]fluoro-2-methyl-2-N-(methylamino)propanoic acid (NMeFAMP) as potential PET radioligands for imaging brain tumors” (J Med Chem, 2010)

Legend:
[1] = Biodistribution in tumor of Fischer 344 rat bearing rat 9L cells at 20 uCi, iv after 30 mins; assay type: ADME, organism-based, Neoplasm; details: in vivo, 0.5 h
In short: (§1)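 Male Fischer 344 rats (200–250 g) carrying intracranial 9L gliosarcoma (5×10^4 cells implanted stereotactically, 10–12 days growth), under ketamine:xylazine anaesthesia. About 20 μCi tracer in 0.5 mL sterile saline given via tail-vein catheter. Groups of 4–5 were killed by intracardiac KCl at 15 (NMeFAMP only), 30, 60 or 120 min. Tissues were weighed and gamma-counted, decay-corrected, and reported as %ID/g, mean ± SD.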

[2] = Ratio of drug level from tumor to brain of Fischer 344 rat bearing rat 9L cells at 20 uCi, iv after 120 mins; assay type: ADME, organism-based; details: in vivo, 2 h
Blood [3] = assay: Biodistribution in blood of Fischer 344 rat bearing rat 9L cells at 20 uCi, iv after 30 mins; assay type: ADME, organism-based; details: in vivo, 0.5 h; in short: as §1
Blood [4] = assay: Biodistribution in blood of Fischer 344 rat bearing rat 9L cells at 20 uCi, iv after 60 mins; assay type: ADME, organism-based; details: in vivo, 1 h; in short: as §1
Blood [5] = assay: Biodistribution in blood of Fischer 344 rat bearing rat 9L cells at 20 uCi, iv after 120 mins; assay type: ADME, organism-based; details: in vivo, 2 h; in short: as §1
Heart [6] = assay: Biodistribution in heart of Fischer 344 rat bearing rat 9L cells at 20 uCi, iv after 30 mins; assay type: ADME, organism-based; details: in vivo, 0.5 h; in short: as §1
Heart [7] = assay: Biodistribution in heart of Fischer 344 rat bearing rat 9L cells at 20 uCi, iv after 60 mins; assay type: ADME, organism-based; details: in vivo, 1 h; in short: as §1
Heart [8] = assay: Biodistribution in heart of Fischer 344 rat bearing rat 9L cells at 20 uCi, iv after 120 mins; assay type: ADME, organism-based; details: in vivo, 2 h; in short: as §1
Lung [9] = assay: Biodistribution in lung of Fischer 344 rat bearing rat 9L cells at 20 uCi, iv after 30 mins; assay type: ADME, organism-based; details: in vivo, 0.5 h; in short: as §1
Lung [10] = assay: Biodistribution in lung of Fischer 344 rat bearing rat 9L cells at 20 uCi, iv after 60 mins; assay type: ADME, organism-based; details: in vivo, 1 h; in short: as §1
Lung [11] = assay: Biodistribution in lung of Fischer 344 rat bearing rat 9L cells at 20 uCi, iv after 120 mins; assay type: ADME, organism-based; details: in vivo, 2 h; in short: as §1
Liver [12] = assay: Biodistribution in liver of Fischer 344 rat bearing rat 9L cells at 20 uCi, iv after 30 mins; assay type: ADME, organism-based; details: in vivo, 0.5 h; in short: as §1
Liver [13] = assay: Biodistribution in liver of Fischer 344 rat bearing rat 9L cells at 20 uCi, iv after 60 mins; assay type: ADME, organism-based; details: in vivo, 1 h; in short: as §1
Liver [14] = assay: Biodistribution in liver of Fischer 344 rat bearing rat 9L cells at 20 uCi, iv after 120 mins; assay type: ADME, organism-based; details: in vivo, 2 h; in short: as §1
Pancreas [15] = assay: Biodistribution in pancreas of Fischer 344 rat bearing rat 9L cells at 20 uCi, iv after 30 mins; assay type: ADME, organism-based; details: in vivo, 0.5 h; in short: as §1
Pancreas [16] = assay: Biodistribution in pancreas of Fischer 344 rat bearing rat 9L cells at 20 uCi, iv after 60 mins; assay type: ADME, organism-based; details: in vivo, 1 h; in short: as §1
Pancreas [17] = assay: Biodistribution in pancreas of Fischer 344 rat bearing rat 9L cells at 20 uCi, iv after 120 mins; assay type: ADME, organism-based; details: in vivo, 2 h; in short: as §1
Spleen [18] = assay: Biodistribution in spleen of Fischer 344 rat bearing rat 9L cells at 20 uCi, iv after 30 mins; assay type: ADME, organism-based; details: in vivo, 0.5 h; in short: as §1
Spleen [19] = assay: Biodistribution in spleen of Fischer 344 rat bearing rat 9L cells at 20 uCi, iv after 60 mins; assay type: ADME, organism-based; details: in vivo, 1 h; in short: as §1
Spleen [20] = assay: Biodistribution in spleen of Fischer 344 rat bearing rat 9L cells at 20 uCi, iv after 120 mins; assay type: ADME, organism-based; details: in vivo, 2 h; in short: as §1
Kidney [21] = assay: Biodistribution in kidney of Fischer 344 rat bearing rat 9L cells at 20 uCi, iv after 30 mins; assay type: ADME, organism-based; details: in vivo, 0.5 h; in short: as §1
Kidney [22] = assay: Biodistribution in kidney of Fischer 344 rat bearing rat 9L cells at 20 uCi, iv after 60 mins; assay type: ADME, organism-based; details: in vivo, 1 h; in short: as §1
Kidney [23] = assay: Biodistribution in kidney of Fischer 344 rat bearing rat 9L cells at 20 uCi, iv after 120 mins; assay type: ADME, organism-based; details: in vivo, 2 h; in short: as §1
Muscle tissue [24] = assay: Biodistribution in muscle of Fischer 344 rat bearing rat 9L cells at 20 uCi, iv after 30 mins; assay type: ADME, organism-based; details: in vivo, 0.5 h; in short: as §1
Muscle tissue [25] = assay: Biodistribution in muscle of Fischer 344 rat bearing rat 9L cells at 20 uCi, iv after 60 mins; assay type: ADME, organism-based; details: in vivo, 1 h; in short: as §1
Muscle tissue [26] = assay: Biodistribution in muscle of Fischer 344 rat bearing rat 9L cells at 20 uCi, iv after 120 mins; assay type: ADME, organism-based; details: in vivo, 2 h; in short: as §1
Bone [27] = assay: Biodistribution in bone of Fischer 344 rat bearing rat 9L cells at 20 uCi, iv after 30 mins; assay type: ADME, organism-based, Bone element; details: in vivo, 0.5 h; in short: as §1
Bone [28] = assay: Biodistribution in bone of Fischer 344 rat bearing rat 9L cells at 20 uCi, iv after 60 mins; assay type: ADME, organism-based, Bone element; details: in vivo, 1 h; in short: as §1
Bone [29] = assay: Biodistribution in bone of Fischer 344 rat bearing rat 9L cells at 20 uCi, iv after 120 mins; assay type: ADME, organism-based, Bone element; details: in vivo, 2 h; in short: as §1
[30] = Biodistribution in testis of Fischer 344 rat bearing rat 9L cells at 20 uCi, iv after 30 mins; assay type: ADME, organism-based; details: in vivo, 0.5 h; in short: as §1
[31] = Biodistribution in testis of Fischer 344 rat bearing rat 9L cells at 20 uCi, iv after 60 mins; assay type: ADME, organism-based; details: in vivo, 1 h; in short: as §1
[32] = Biodistribution in testis of Fischer 344 rat bearing rat 9L cells at 20 uCi, iv after 120 mins; assay type: ADME, organism-based; details: in vivo, 2 h; in short: as §1
[33] = rat, in vivo, iv, 1 h
[34] = rat, in vivo, iv, 1 h; remark: listed apart in the source
Brain = assay: Biodistribution in brain of Fischer 344 rat bearing rat 9L cells at 20 uCi, iv after 30 mins; details: in vivo, 0.5 h
[35] = Biodistribution in tumor of Fischer 344 rat bearing rat 9L cells at 20 uCi, iv after 30 mins; details: in vivo, 0.5 h
[36] = Ratio of drug level from tumor to brain of Fischer 344 rat bearing rat 9L cells at 20 uCi, iv after 60 mins; details: in vivo, 1 h

C[C@](N)(C[18F])C(=O)O.Cl
Ratio [1]: 38.2 | Ratio [2]: 27.5 | Drug uptake (Blood [3]): 0.28 % ID/g | Drug uptake (Blood [4]): 0.25 % ID/g | Drug uptake (Blood [5]): 0.16 % ID/g | Drug uptake (Heart [6]): 0.32 % ID/g | Drug uptake (Heart [7]): 0.34 % ID/g | Drug uptake (Heart [8]): 0.23 % ID/g | Drug uptake (Lung [9]): 0.37 % ID/g | Drug uptake (Lung [10]): 0.4 % ID/g | Drug uptake (Lung [11]): 0.23 % ID/g | Drug uptake (Liver [12]): 0.6 % ID/g | Drug uptake (Liver [13]): 0.65 % ID/g | Drug uptake (Liver [14]): 0.32 % ID/g | Drug uptake (Pancreas [15]): 2.96 % ID/g | Drug uptake (Pancreas [16]): 2.05 % ID/g | Drug uptake (Pancreas [17]): 1.17 % ID/g | Drug uptake (Spleen [18]): 0.72 % ID/g | Drug uptake (Spleen [19]): 0.71 % ID/g | Drug uptake (Spleen [20]): 0.39 % ID/g | Drug uptake (Kidney [21]): 3.47 % ID/g | Drug uptake (Kidney [22]): 2.96 % ID/g | Drug uptake (Kidney [23]): 2.09 % ID/g | Drug uptake (Muscle tissue [24]): 0.32 % ID/g | Drug uptake (Muscle tissue [25]): 0.52 % ID/g | Drug uptake (Muscle tissue [26]): 0.36 % ID/g | Drug uptake (Bone [27]): 0.23 % ID/g | Drug uptake (Bone [28]): 0.36 % ID/g | Drug uptake (Bone [29]): 0.26 % ID/g | Drug uptake [30]: 0.15 % ID/g | Drug uptake [31]: 0.17 % ID/g | Drug uptake [32]: 0.16 % ID/g | Drug uptake [33]: 0.1 % ID/g | Drug uptake [34]: 2.82 % ID/g | Drug uptake (Brain): 0.06 % ID/g | Drug uptake [35]: 2.46 % ID/g | Ratio [36]: 28.6
